According to ChEMBL document CHEMBL1143260, “Substrate specificity and screening of the integral membrane protease Pla” (Bioorg Med Chem Lett, 2008):
The source made the active and inactive calls. The rule behind the calls is not given here. Residues, ends and D or L forms follow the SMILES beside them. *: point of attachment. X1 = CN(C)c1ccc(/N=N/c2ccc(C(=O)*)cc2)cc1; EDANS = O=S(=O)(O)c1cccc2c(NCCN*)cccc12

Tests used:
[1] = target: Tissue-type plasminogen activator (Homo sapiens) (UniProt P00750); assay: Hydrolysis activity of plasminogen activator by LC-MS analysis
Tissue-type plasminogen activator (Homo sapiens), sequence (P00750 36-562 limits assumed): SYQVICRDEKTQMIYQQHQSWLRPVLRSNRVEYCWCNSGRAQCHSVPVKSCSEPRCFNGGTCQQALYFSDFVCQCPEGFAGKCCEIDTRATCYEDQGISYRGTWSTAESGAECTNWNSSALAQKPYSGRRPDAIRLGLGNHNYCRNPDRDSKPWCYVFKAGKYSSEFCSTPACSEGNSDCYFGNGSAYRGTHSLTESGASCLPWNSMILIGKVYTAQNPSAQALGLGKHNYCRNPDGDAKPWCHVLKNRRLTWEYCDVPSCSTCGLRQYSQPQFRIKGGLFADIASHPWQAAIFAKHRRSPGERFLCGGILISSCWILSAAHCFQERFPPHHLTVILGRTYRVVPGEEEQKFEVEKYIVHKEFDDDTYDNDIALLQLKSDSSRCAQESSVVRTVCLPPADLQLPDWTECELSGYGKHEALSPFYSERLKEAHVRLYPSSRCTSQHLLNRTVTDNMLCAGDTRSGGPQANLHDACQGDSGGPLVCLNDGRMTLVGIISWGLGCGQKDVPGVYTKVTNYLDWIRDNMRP
Method in brief: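 Peptides were incubated with Pla, and the reaction mixtures were analysed by LC-MS. Cleavage was assigned from product retention time and mass, for example a DABCYL-Arg-OH fragment.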

[2] = target: Tissue-type plasminogen activator (Homo sapiens) (UniProt P00750); assay: Inhibition of recombinant plasminogen activator assessed as conversion of plasminogen to plasmin in fibrinolytic assay
Method in brief: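 Fibrin plate functional assay: purified Pla was pre-incubated with the peptide, dissolved in DMSO or water and tested in 2-fold dilutions. Samples were spotted onto an opalescent fibrin film containing plasminogen. No-peptide spots served as controls.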

[3] = target: Urokinase-type plasminogen activator (Homo sapiens) (UniProt P00749); assay: Inhibition of urokinase-type plasminogen activator
[4] = target: Tissue-type plasminogen activator (Homo sapiens) (UniProt P00750); assay: Inhibition of purified recombinant plasminogen activator by fluorometric assay
[5] = target: T1, Plasminogen activator (Yersinia pestis) (UniProt P17811); assay: Inhibition of plasminogen activator in Yersinia pestis by fluorometric assay
T1 sequence (whole entry): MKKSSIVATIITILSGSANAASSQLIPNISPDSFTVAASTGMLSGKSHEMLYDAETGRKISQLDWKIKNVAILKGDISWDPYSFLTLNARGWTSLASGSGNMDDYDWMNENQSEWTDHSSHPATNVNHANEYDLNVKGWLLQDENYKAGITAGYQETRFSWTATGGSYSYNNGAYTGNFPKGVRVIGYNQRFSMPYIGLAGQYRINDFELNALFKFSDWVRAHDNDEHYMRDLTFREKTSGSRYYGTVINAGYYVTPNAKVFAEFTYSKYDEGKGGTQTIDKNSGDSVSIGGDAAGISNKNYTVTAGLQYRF

[6] = target: T1, Plasminogen activator (Yersinia pestis); assay: Inhibition of plasminogen activator in Yersinia pestis assessed as conversion of plasminogen to plasmin in fibrinolytic assay
Method in brief: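 Fibrin plate assay. Purified recombinant Pla was pre-incubated with the peptide in 2-fold dilutions (dissolved in DMSO or water), then spotted onto an opalescent fibrin film. Pla converts plasminogen to plasmin, and fibrinolysis appears as a clear spot. Inhibition was judged against spots with no peptide added.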

Compound	Activity [1]	Activity [2]	Activity [3]	Activity [4]	Activity [5]	Activity [6]
CC[C@H](C)[C@H](NC(=O)[C@H](CCCNC(=N)N)NC(=O)[C@H](CCCNC(=N)N)NC(=O)c1ccc(/N=N/c2ccc(N(C)C)cc2)cc1)C(=O)NCCNc1cccc2c(S(=O)(=O)O)cccc12	Active	Active	–	–	–	–
CC[C@H](C)[C@H](NC(=O)[C@H](CCCNC(=N)N)NC(=O)[C@H](CCCNC(=N)N)NC(=O)c1ccc(/N=N/c2ccc(N(C)C)cc2)cc1)C(=O)N[C@@H](CC(N)=O)C(=O)O (X1-RRIN-OH)	Active	inactive	–	–	–	–
CN(C)c1ccc(/N=N/c2ccc(C(=O)N[C@@H](CCCNC(=N)N)C(=O)N[C@@H](CCCNC(=N)N)C(=O)O)cc2)cc1	inactive	inactive	–	–	–	–
CC[C@H](C)[C@H](NC(=O)[C@H](CCCNC(=N)N)NC(=O)[C@H](CCCNC(=N)N)NC(=O)c1ccc(/N=N/c2ccc(N(C)C)cc2)cc1)C(=O)N[C@@H](CC(=O)O)C(=O)NCCNc1cccc2c(S(=O)(=O)O)cccc12 (X1-RRID-{EDANS})	Active	Active	–	–	–	–
CC[C@H](C)[C@H](NC(=O)[C@H](CCCNC(=N)N)NC(=O)[C@H](CCCNC(=N)N)NC(=O)c1ccc(/N=N/c2ccc(N(C)C)cc2)cc1)C(=O)O	Active	inactive	–	–	–	–
CC[C@H](C)[C@H](NC(=O)[C@H](CCCNC(=N)N)NC(=O)[C@H](CCCNC(=N)N)NC(=O)c1ccc(/N=N/c2ccc(N(C)C)cc2)cc1)C(=O)N[C@@H](CC(N)=O)C(=O)N[C@@H](CCCNC(=N)N)C(=O)N[C@@H](CCC(=O)NCCNc1cccc2c(S(=O)(=O)O)cccc12)C(N)=O (X1-RRINRE(EDANS)-NH2)	Active	Active	inactive	Active	Active	Active
CC[C@H](C)[C@H](NC(=O)[C@H](CCCNC(=N)N)NC(=O)[C@H](CCCNC(=N)N)NC(=O)c1ccc(/N=N/c2ccc(N(C)C)cc2)cc1)C(=O)N[C@@H](CC(N)=O)C(=O)N[C@@H](CCCNC(=N)N)C(=O)N[C@@H](CCC(=O)O)C(=O)NCCNc1cccc2c(S(=O)(=O)O)cccc12 (X1-RRINRE-{EDANS})	Active	Active	–	–	–	–
CC[C@H](C)[C@H](NC(=O)[C@H](CCCNC(=N)N)NC(=O)[C@H](CCCNC(=N)N)NC(=O)c1ccc(/N=N/c2ccc(N(C)C)cc2)cc1)C(=O)N[C@@H](CC(N)=O)C(=O)N[C@@H](CCCNC(=N)N)C(=O)O (X1-RRINR-OH)	Active	inactive	–	–	–	–
